Data reported in ChEMBL document CHEMBL1122902, “Synthesis of the antileukemic agents 5,10-dideazaaminopterin and 5,10-dideaza-5,6,7,8-tetrahydroaminopterin” (J Med Chem, 1985).

Legend:
[1] = target: T1, Folylpolyglutamate synthase, mitochondrial (Mus musculus) (UniProt P48760); test: Activity (relative Km ) was evaluated in vitro by purified mouse liver folate polyglutamate synthetase (FPGS).
T1 sequence (whole entry): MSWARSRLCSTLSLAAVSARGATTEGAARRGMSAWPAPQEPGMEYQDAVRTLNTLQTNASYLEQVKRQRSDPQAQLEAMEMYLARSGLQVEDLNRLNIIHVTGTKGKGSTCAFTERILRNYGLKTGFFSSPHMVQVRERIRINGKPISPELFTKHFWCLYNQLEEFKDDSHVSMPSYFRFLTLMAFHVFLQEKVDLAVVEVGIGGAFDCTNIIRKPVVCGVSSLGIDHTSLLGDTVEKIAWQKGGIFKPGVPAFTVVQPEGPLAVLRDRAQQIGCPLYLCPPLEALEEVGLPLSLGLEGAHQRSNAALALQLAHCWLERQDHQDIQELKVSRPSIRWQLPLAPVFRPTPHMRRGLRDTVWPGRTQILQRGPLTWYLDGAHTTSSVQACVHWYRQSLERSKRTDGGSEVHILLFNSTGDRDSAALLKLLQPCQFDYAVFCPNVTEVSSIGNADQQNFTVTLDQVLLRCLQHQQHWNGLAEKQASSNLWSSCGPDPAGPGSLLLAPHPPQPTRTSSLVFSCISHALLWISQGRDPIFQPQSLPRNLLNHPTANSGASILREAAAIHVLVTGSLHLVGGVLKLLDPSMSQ
Method in brief: (§1)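 Full saturation curves used duplicate assays at each of six concentrations, usually spanning 0.2–3 apparent Km. Kinetic values were derived by the Cleland method. Each value is expressed as a proportion of the PteGlu value from saturation curves run in the same experiment.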

[2] = target: T1, Folylpolyglutamate synthase, mitochondrial (Mus musculus); test: Activity (relative Vmax) was evaluated in vitro by purified mouse liver folate polyglutamate synthetase (FPGS).; method in brief: as §1
Mus musculus [3] = test: In vivo activity(%ILS) at optimal dose of 1 mg/kg, by intraperitoneal administration in BDF1 mice against L1210 leukemia cells; type: functional; conditions: L1210, ip
Mus musculus [4] = test: In vivo activity (survivors) at optimal dose of 1 mg/kg, by intraperitoneal administration in BDF1 mice against L1210 leukemia cells; […] given as 5/22; type: functional
Thymidylate synthase = target: T2, Thymidylate synthase (Lactobacillus casei, UniProt P00469); test: In vitro inhibitory concentration against Lactobacillus casei thymidylate synthetase; parameters: species or system Lacticaseibacillus casei
T2 sequence (P00469 whole entry): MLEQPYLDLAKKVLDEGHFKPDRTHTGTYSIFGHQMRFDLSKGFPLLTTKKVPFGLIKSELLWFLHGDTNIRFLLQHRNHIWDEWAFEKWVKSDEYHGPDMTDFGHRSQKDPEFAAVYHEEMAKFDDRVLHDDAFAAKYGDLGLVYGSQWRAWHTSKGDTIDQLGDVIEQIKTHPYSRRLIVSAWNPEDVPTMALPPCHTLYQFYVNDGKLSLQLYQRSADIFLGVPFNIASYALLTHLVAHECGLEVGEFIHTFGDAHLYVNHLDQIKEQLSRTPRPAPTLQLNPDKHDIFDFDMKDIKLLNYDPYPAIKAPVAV

L1210 [5] = test: (§2) Inhibitory concentration against the growth of L1210 murine leukemia cells in tissue culture.; type: functional, cell-based; conditions: Mus musculus
Mus musculus [6] = species on record: Mus musculus; test: as §2; type: functional, cell-based
Mus musculus [7] = test: In vivo activity (survivors) at optimal dose of 4mg/kg, by intraperitoneal administration in BDF1 mice against L1210 leukemia cells; […] given as 4/21; type: functional
Mus musculus [8] = test: (§3) In vivo activity(%ILS) at optimal dose of 4 mg/kg, by intraperitoneal administration in BDF1 mice against L1210 leukemia cells; type: functional; conditions: L1210, ip
[9] = target: T1, Folylpolyglutamate synthase, mitochondrial (Mus musculus); test: Activity (relative Km) was evaluated in vitro by purified mouse liver folate polyglutamate synthetase (FPGS).
Method in brief: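 Partially purified mouse liver FPGS incubated with each substrate for 1 h at 37 °C. Full saturation curves were run in duplicate at six concentrations, usually 0.2–3 apparent Km, and products were isolated. Kinetic constants came from Cleland analysis. Km is expressed relative to PteGlu, taken from saturation curves run in the same experiment.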

L1210 [10] = test: as §2; conditions: Mus musculus
L1210 [11] = test: as §3; type: functional; conditions: Mus musculus, L1210, ip
Mus musculus [12] = test: In vivo activity (survivors) at optimal dose of 4 mg/kg, by intraperitoneal administration in BDF1 mice against L1210 leukemia cells; […] given as 0/10; type: functional

SMILES | Relative Vmax [2] | Relative Km [1] | IC50 (Thymidylate synthase) [µM] | IC50 (L1210 [5]) [µM] | also measured
Nc1nc(=O)c2nc(CNc3ccc(C(=O)N[C@@H](CCC(=O)O)C(=O)O)cc3)cnc2[nH]1 | 1 |  |  |  | Km app [1]: 1 rel
Nc1nc(N)c2c(n1)NCC(CCc1ccc(C(=O)NC(CCC(=O)O)C(=O)O)cc1)C2 (stereo not given) | 1.61 | 0.23 | 920 | 0.0033 | ILS at 1 mg/kg (Mus musculus [3]): 111%; Survivors (Mus musculus [4]): 5
Nc1nc(O)c2cc(CCc3ccc(C(=O)N[C@@H](CCC(=O)O)C(=O)O)cc3)cnc2n1 | 0.9 | 0.68 |  |  | IC50 (Mus musculus [6]): > 100 µM
Nc1nc(O)c2c(n1)NCC(CNc1ccc(C(=O)N[C@@H](CCC(=O)O)C(=O)O)cc1)N2 (stereo not given in full) | 1.31 | 0.051 |  |  | 
Nc1nc(N)c2cc(CCc3ccc(C(=O)NC(CCC(=O)O)C(=O)O)cc3)cnc2n1 (stereo not given) | 0.35 |  | 92 | 0.017 | Survivors (Mus musculus [7]): 4; ILS at 4 mg/kg (Mus musculus [8]): 130%; Relative Km [9]: 0.86
Nc1nc(N)c2nc(CNc3ccc(C(=O)N[C@@H](CCC(=O)O)C(=O)O)cc3)cnc2n1 [AMINOPTERIN] | 1.5 | 0.21 |  | 0.0021 | 
CN(Cc1cnc2nc(N)nc(N)c2n1)c1ccc(C(=O)N[C@@H](CCC(=O)O)C(=O)O)cc1 [METHOTREXATE] |  |  |  |  | IC50 (L1210 [10]): 0.01 µM; ILS at 4 mg/kg (L1210 [11]): 85%; Survivors (Mus musculus [12]): 0
Nc1nc2ncc(CCc3ccc(C(=O)N[C@@H](CCC(=O)O)C(=O)O)cc3)cc2c(=O)[nH]1 |  |  | 77 |  | 
Nc1nc(O)c2c(n1)NCC(CCc1ccc(C(=O)NC(CCC(=O)O)C(=O)O)cc1)C2 (stereo not given) | 1.24 | 0.05 | > 1000 |  | IC50 (Mus musculus [6]): 0.059 µM
